T cruzi repl – blocks replication of Trypanosoma cruzi; T. cruzi beta-gal in NIH3T3, luminescence, 90 h; inhibition, % (no concentration beside the values); actives 1.4% (n = 300,000);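 active = mean inhibition across valid replicates above about 55%, limit read from the data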;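 also: signal also drops with host cell toxicity which is not excluded here; higher percent means less beta-gal luminescence so fewer parasites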
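System: Mouse NIH/3T3 fibroblasts infected with β-gal-expressing T. cruzi Tulahuen C4 | Quantity: NIH/3T3 cells, 5,000 per well | Reagent: 5000 reporter trypomastigotes per well | Dosing: Compound pinned at 50 nL/well, DMSO | Schedule: 3 h host attachment, then at least 90 h co-culture | Detection: GalScreen luminescence, 60 min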
Beta cell apopt – blocks beta cell apoptosis; actives 0.8% (n = 300,000); protection from apoptosis, % (concentration not given with the values); INS-1E cytokine-induced death, ATP luminescence, 48 h; percent of positive-control rescue, neutral wells zero;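 active = Every replicate reaches about 75%, or at least half do and their mean reaches it too, limit read from the data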;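 also: higher means more ATP so stronger rescue from cytokine killing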
UPR XBP1 act – activators of adaptive arm of unfolded protein response (XBP1) | activation, % at 20 µM | actives 0.33% (n = 330,000) | AID 463104 | CHO-XBP1 luciferase reporter, IRE1-XBP1 UPR activation, luminescence; percent of tunicamycin response, DMSO as zero;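 active = versus positive control, 20 µM dose yields 30% or more activation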
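Signal: luciferase luminescence; Assay system: CHO-XBP1 luciferase reporter cells; Amount: one thousand reporter cells per well; Dosing: 20 µM single concentration, DMSO 1%; Benchmarks: high control tunicamycin 10 µg/mL final, low control DMSO vehicle only; Schedule: 6 h compound exposure at 37 °C, 5% CO2; Evaluation: percent activation relative to tunicamycin reference.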
Mdm2-MdmX inh – human Mdm2/MdmX binding inhibition. O15151+Q00987. SaOS-2 split-luciferase Mdm2/MdmX complementation, luminescence. inhibition, % at 8 µM. actives 3% (n = 330,000);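 active = inhibition of at least 50% at 8 µM in the primary screen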
CHOP UPR activ – apoptotic UPR (CHOP) activation | CHO-CHOP luciferase reporter, luminescence; percent of tunicamycin response over DMSO baseline | activation, % at 10 µM | actives 0.34% (n = 330,000) | AID 449763;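 active = at 10 µM dose, activation of 40% or more, normalized to positive control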
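Test system: CHO-CHOP cells, stable luciferase reporter of PERK-eIF2a-CHOP signalling | Quantity: 500 CHO-CHOP cells per well | Buffer or medium: F12 plus 10% serum | Compound dosing: 10 µM single point, 0.5% DMSO | Schedule: 6 h compound treatment, 37 °C | Signal: Luciferase luminescence | Control set: Tunicamycin high control, DMSO low control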
CSC inhib – cancer stem cell inhibition | inhibition, % at 7.5 µM | actives 1.1% (n = 300,000) | cancer stem cell-like cells viability, luminescence; in the data active = inhibition above about 75%; tested in HMLE shEcad cells
Large screens that a line does not name were inactive. Compounds with a hit are over-represented: about 5% of the library has one in this group of screens.

CC(=O)n1cc(Nc2ccc([N+](=O)[O-])cc2)c2ccccc21	none
O=C(N/N=C/c1ccc(-c2ccc(Br)cc2)o1)c1ccc2c(c1)OCO2	T cruzi repl 74
O=C(CCCc1ccccc1)Nc1ccccc1C(F)(F)F	none
CCN(Cc1ccc(C#CCCO)cc1)CC1CCCN(CCc2cccc(F)c2)C1 (centres undefined)	T cruzi repl 63.9
Cc1ccc2c(c1)NC(=O)c1cc([N+](=O)[O-])ccc1O2	none
Cc1ccccc1NC(=O)Cc1nc(COC(=O)CCC(=O)c2ccccc2)cs1	none (no result: T cruzi repl, CSC inhib)
O=C(O)CCC(=O)N1CCN(c2nc(-c3ccccc3Cl)c3cc(Br)ccc3n2)CC1	none
Cc1csc(NC(=O)c2ccc(COc3ccccc3)o2)n1	CSC inhib 79
Cn1nccc1C(=O)N1CCN(c2ccccc2F)CC1	none
O=C1c2ccccc2C(=O)c2c1cccc2N1CCCC1	none (no result: UPR XBP1 act, Mdm2-MdmX inh, CHOP UPR activ)
CCN1CCCC1CNC(=O)c1ccc(Sc2ccc(F)cc2)c([N+](=O)[O-])c1 (centres undefined)	T cruzi repl 62.3, CSC inhib 78.5
O=C(Nc1ccccc1C(=O)NC1CC1)c1ccccc1F	none (no result: T cruzi repl)
CCOc1ccc2oc(C(=O)NC3CCN(Cc4ccccc4)CC3)c(C)c2c1	T cruzi repl 61
CC(Oc1ccc(Cl)cc1Cl)c1nc(-c2ccc(NC(=O)c3cccnc3)cc2)no1 (centres undefined)	Beta cell apopt 101
O=C(NNC(=O)c1ccc(NC(=O)c2ccccc2)cc1)c1ccc(F)cc1	none
[O-][N+]1=c2ccc(Nc3ccccc3)cc2=NC12CCCCC2	Beta cell apopt 106.7, CSC inhib 79.6 (no result: UPR XBP1 act, Mdm2-MdmX inh, CHOP UPR activ)
Cc1ccc(/C=N/NC(=O)c2ccncc2)s1	none
Cc1nc(NC(=O)CSc2ccccc2N)sc1C	none
C=CCNC(=S)N/N=C/c1ccc(OCc2ccccc2Cl)cc1	T cruzi repl 64.9 (no result: CSC inhib)
O=C(NC1CCCC1)c1cc(COc2ccc3ncccc3c2)on1	Beta cell apopt 104
O=C(Nc1ccc(Oc2cccc(C(F)(F)F)c2)nc1)c1ccco1	none
CCCCCCn1ccc(=N)cc1	Beta cell apopt 120.3 (no result: T cruzi repl)
Cc1ccc(S(=O)(=O)CCc2nnc(NC(=O)c3cnccn3)s2)cc1	none
O=[N+]([O-])c1cccnc1N1CCC(c2cc(-c3cccc(C(F)(F)F)c3)n[nH]2)CC1	CSC inhib 122.7
CCN1CCN(C(=S)Nc2sc(C)c(-c3ccccc3)c2C(=O)OC)CC1	CSC inhib 90.2
O=[N+]([O-])c1cc(C(F)(F)F)ccc1NCCc1c[nH]c2ccccc12	CSC inhib 99.2
CCN1CCN(C(c2cccc(OC)c2OC)c2nnnn2Cc2ccco2)CC1 (centres undefined)	none
O=C(NCCc1c[nH]c2ccccc12)C1CCC(Cn2c(=S)[nH]c3ccccc3c2=O)CC1 (centres undefined)	T cruzi repl 74.6, CSC inhib 76.4
Cc1ccc2c(c1)c1c3n2CCN(C(=O)CN2CCN(C)CC2)C3CCC1 (centres undefined)	none
CCOC(=O)C1CCN(C(=O)CCCCn2c(=O)[nH]c3ccccc3c2=O)CC1	none
Cn1nc([N+](=O)[O-])nc1Oc1ccccc1C(=O)N1CCOCC1	T cruzi repl 93.4
CCN(CC(=O)NCCCn1ccnc1)S(=O)(=O)c1ccc(C)cc1	none
Cc1cc(C(=O)N/N=C/c2ccc(-c3ccccc3Cl)o2)n[nH]1	T cruzi repl 62
Cc1ccc(NC(=O)NCC2CCN(Cc3cccc(Cl)c3)CC2)cc1Cl	T cruzi repl 61.8, Beta cell apopt 120.3, CSC inhib inconclusive
CCC[C@@H](CN1CCC[C@H]1CN1C(N)=NC[C@@H]1Cc1ccccc1)N1C[C@@H]([C@H](C)CC)N(CCCC2CCCC2)C1=N	Beta cell apopt 101 (no result: T cruzi repl, CSC inhib)
CS(=O)(=O)NCCCNc1ccc(C(F)(F)F)cc1[N+](=O)[O-]	none
CC1CCCCC1NC(=O)CCn1ccc2cc(S(=O)(=O)N3CCCC3)ccc21 (centres undefined)	none (no result: Beta cell apopt)
COc1ccc(CNC(=O)COC(=O)c2[nH]c(C)c(C(C)=O)c2C)cc1OC	none (no result: T cruzi repl)
O=C(c1cc(-c2ccccc2Cl)nc2ccccc12)N1CCN(c2ccccn2)CC1	Beta cell apopt 98 (no result: T cruzi repl)
O=C(NCC1CC1)c1ccccc1Cl	none
O=C(NC(CC(=O)N1CCN(c2ccccc2O)CC1)c1ccccc1)c1ccccc1Cl (centres undefined)	none (no result: T cruzi repl, CSC inhib)
Cn1c(SCC(=O)Nc2cccc(F)c2)nc2c(c1=O)SCC2	none
CCC(=O)Nc1ccc(C(=O)NNC(=O)c2cc(OC)c(OC)c(OC)c2)cc1	none (no result: CSC inhib)
Cc1ccc(C(=O)OCC(=O)NCc2ccc(Cl)cc2Cl)o1	none (no result: T cruzi repl, CSC inhib)
CN1CCN(S(=O)(=O)c2cccc(C(=O)Nc3ccccc3N3CCCCC3)c2)CC1	none
Cc1cccc(N2CCN(C(=O)c3ccc(Cl)c(S(=O)(=O)N4CCc5ccccc5C4)c3)CC2)c1C	T cruzi repl 59
CC(=O)N1CCN(CC(O)Cn2c3ccccc3c3ccccc32)CC1 (centres undefined)	none
COc1ccc(Cl)cc1Nc1nc(-c2sc(NC(=O)CC(C)C)nc2C)cs1	none
COc1cccc(/C=N/NC(=O)c2ccc([N+](=O)[O-])cc2Cl)c1O	Beta cell apopt 88
CN(C)CCCSc1nc2ccccc2s1	T cruzi repl 71
COc1cccc(NC(=O)c2nc(SC)ncc2Cl)c1	none
CCOC(=O)CN1CCS(=O)(=O)CC1	none
Cc1nc(NC(=O)CC(C)C)sc1-c1csc(Nc2ccc(Cl)cc2Cl)n1	CSC inhib 80
CC(C)(C)[C@@H]1CCC(=O)N(CC[C@H](Sc2ccc(Br)cc2)c2ccccc2)CC1	CSC inhib 108 (no result: T cruzi repl)
COc1ccc(C(=O)Nc2cccc(/C(C)=N\NC(=O)c3ccoc3C)c2)cc1OC	none (no result: Beta cell apopt, CSC inhib)
COc1ccc(/C=N/n2cnn(Cc3ccccc3Cl)c2=S)cc1OC	none
Cc1cc(OCCCCCN2CCCC2)ccc1Cl	T cruzi repl 67
CCCNC(=O)c1onc(CSc2ccc(Cl)cc2)c1C(=O)NCCC(C)C	CSC inhib 93
CC(C)c1ccccc1-n1c(SCC(=O)N2CCc3ccccc3C2)nc2ccccc2c1=O	Beta cell apopt 120.9
CC1(c2ccccc2)ON(c2ccccc2C(F)(F)F)C1=O (centres undefined)	none (no result: T cruzi repl)
Cc1cccc(C(=O)N2CCN(c3ccc(C(F)(F)F)cn3)CC2)c1C	none
Cn1c(N)c(C(=O)Nc2ccccc2F)sc1=S	none (no result: T cruzi repl)
